Screening data: PubChem BioAssay, Sanford-Burnham Center for Chemical Genomics
SENP7 block: inhibitors of human SENP7 protease | Q9BQF6 | recombinant SENP7, Z-RLRGG-aminoluciferin luminescence, 40 min | 330,000 tested, 1.5% active | inhibition, % at 5 µM;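 active = inhibition above about 50% at the single test dose, limit read from the data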;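 also: plate controls were DMSO with enzyme for no effect and no enzyme buffer wells for full effect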
Target sequence (Q9BQF6 706-1050 limits assumed): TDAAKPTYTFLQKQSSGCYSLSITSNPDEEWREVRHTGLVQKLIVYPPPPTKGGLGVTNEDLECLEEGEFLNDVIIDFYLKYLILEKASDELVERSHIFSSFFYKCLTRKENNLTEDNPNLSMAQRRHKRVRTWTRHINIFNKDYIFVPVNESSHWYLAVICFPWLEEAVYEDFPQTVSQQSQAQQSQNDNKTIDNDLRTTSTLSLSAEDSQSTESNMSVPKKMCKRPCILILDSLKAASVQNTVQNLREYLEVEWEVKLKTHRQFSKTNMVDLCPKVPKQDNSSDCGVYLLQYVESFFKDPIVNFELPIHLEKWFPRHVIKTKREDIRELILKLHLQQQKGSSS
UBC13 polyUb: human UBC13 polyubiquitination inhibition; 330,000 tested, 0.47% active; UBC13 polyubiquitin chain formation, TR-FRET; inhibition, % at 20 µM; AID 485273; P61088; in the data active = inhibition above about 45%, passing the limit was not always enough
SENP8 block-1: inhibitors of human SENP8 protease. Q96LD8. inhibition, % at 20 µM. recombinant SENP8, Nedd8 substrate fluorescence. AID 602440. 360,000 tested, 0.64% active; in the data active = inhibition mostly above about 40%, no sharp cut-off; inactive = mostly below about 27%
Target sequence (Q96LD8 whole entry, looked up): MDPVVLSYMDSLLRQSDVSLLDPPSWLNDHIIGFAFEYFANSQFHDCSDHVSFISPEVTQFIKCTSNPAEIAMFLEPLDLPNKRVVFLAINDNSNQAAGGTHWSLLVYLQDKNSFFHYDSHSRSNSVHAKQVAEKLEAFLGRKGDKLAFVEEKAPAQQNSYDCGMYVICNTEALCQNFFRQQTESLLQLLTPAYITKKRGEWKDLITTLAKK
SENP8 block-2: blocks the human protease SENP8. Q96LD8. purified SENP8, Z-RLRGG-aminoluciferin cleavage, luminescence. inhibition, % at 10 µM. 330,000 tested, 1.2% active; in the data active = inhibition above about 50%
SENP6 inh: blocks the human protease SENP6. Q9GZR1. inhibition, % at 10 µM. Recombinant SENP6 catalytic domain, aminoluciferin luminescence. 330,000 tested, 1.8% active;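 active = inhibition above about 50% at the single tested dose, limit read from the data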;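 also: plate controls were DMSO wells with enzyme for no effect and DMSO wells lacking enzyme for full effect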
Apaf1 inhib: inhibitors of human Apaf-1 apoptosome; reconstituted apoptosome caspase-3 activity, DEVD-Rh110 fluorescence; AID 489030; 330,000 tested, 0.71% active; inhibition, % at 20 µM; O14727; active = inhibition of at least 40% at 20 µM;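 also: plate controls were DMSO wells for no effect and DEVD-CHO caspase inhibitor wells for full effect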
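Material: reconstituted apoptosome with Apaf-1, cytochrome c, caspase-9, procaspase-3, dATP; medium: pH 7.5 Hepes buffer with CHAPS, BSA, DTT; also added: cytochrome c and DEVD-Rh110 substrate; timing: 30 min plus 50 min, RT; signal: Rh110 fluorescence intensity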
SENP8 conf: confirmation of human SENP8 protease inhibitors | shares compounds with SENP7 block | Recombinant SENP8, Z-RLRGG-aminoluciferin luminescence, 60 min | inhibition, % at 12.5 µM | 6,200 tested, 40% active | AID 488912;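 active = mean inhibition across replicates above about 50%, limit read from the data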
SENP6 conf: human SENP6 inhibition, confirmed; shares compounds with SENP7 block; AID 488915; 6,200 tested, 58% active; recombinant SENP6, Z-RLRGG-aminoluciferin luminescence; inhibition, % at 12.5 µM
SENP7 confirm: confirmation of human SENP7 protease inhibitors; AID 488917; recombinant SENP7, Z-RLRGG-aminoluciferin luminescence, 40 min; 6,200 tested, 69% active; inhibition, % at 12.5 µM; shares compounds with SENP7 block
Casp3 SENP sel: selectivity test for SENP inhibitors: human caspase-3 inhibition; shares compounds with SENP7 block; purified caspase-3, Z-DEVD-aminoluciferin luminescence, 60 min; inhibition, % at 12.5 µM; 6,200 tested, 60% active; AID 488918;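 active = mean inhibition above about 50%, limit read from the data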;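 also: plate controls were enzyme with DMSO for no effect and wells without caspase-3 for full effect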
Luc interf: counter-screen for SENP inhibitors: luminescence interference; inhibition, % at 12.5 µM; Pre-incubated SENP8/Z-RLRGG-aminoluciferin, luciferase luminescence interference; 6,200 tested, 39% active; shares compounds with SENP7 block;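 active = mean inhibition above about 50% when retested at one dose, limit read from the data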;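 also: plate controls were DMSO wells with completed reaction for no effect and substrate without enzyme for full effect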
* hit, by the source's call; i = inactive; ? = inconclusive; · = not tested or not shown. Most compounds without a hit are left out; they make up all but 3.1% or so of the library.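 The calls were made as follows, unless noted: active = mean inhibition above about 50% in the one-dose retest (limit read from the data); inactive = the rest.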

SMILES	SENP7 block	UBC13 polyUb	SENP8 block-1	SENP8 block-2	SENP6 inh	Apaf1 inhib	SENP8 conf	SENP6 conf	SENP7 confirm	Casp3 SENP sel	Luc interf
CCOc1ccc(-c2nc(-c3cccnc3)no2)cc1	95*	7	32	85*	72*	8	5	73*	91*	74*	33
C=Cc1ccc(Cn2c(C)c(C(=O)NCc3ccc(C#N)cc3)sc2=O)cc1	·	·	-2	·	·	·	·	·	·	·	·
COc1ccc(Cl)cc1C(=O)O/N=C(\N)c1ccccn1	15	-4	20	-2	15	3	·	·	·	·	·
O=C1NC(=Nc2ccccc2Cl)S/C1=C\c1cccc([N+](=O)[O-])c1O	9	-72	48*	86*	93*	13	90*	92*	79*	52*	81*
Cc1ccc(-c2csc(C(O)c3ccc(F)c(F)c3)n2)cc1C (stereo not drawn)	·	·	4	·	·	·	·	·	·	·	·
Cc1ccc(Cc2c(-c3cccc(Cl)c3)nc3c4ccccc4ccn23)cc1	·	·	-261	·	·	·	·	·	·	·	·
O=C(N/N=C/c1ccc(Cl)cc1)c1n[nH]c2c1CCCC2	-5	8	4	-8	-8	-9	·	·	·	·	·
O=C(N/N=C/c1ccccc1Cl)c1n[nH]c2c1CCCC2	98*	-18	11	86*	69*	4	-10	-2	-2	26	-14
O=c1oc(-c2ccco2)nc2sc3c(c12)CCCC3	-10	4	-173	42	72*	11	66*	54*	52*	27	29
COc1ccc(-c2ccn(-c3cccc(F)n3)n2)cc1	4	-4	-182	8	2	18	·	·	·	·	·
O=C(/C=C/c1ccc(Cl)c(Cl)c1)Nc1cccnc1	18	0	22	1	18	2	·	·	·	·	·
Nc1c(SCCC(=O)O)ccc2c1C(=O)c1ccccc1C2=O	45	-77	31	84*	89*	14	93*	93*	98*	94*	92*
O=C(Nc1ccc2c(c1)OCO2)c1ccc(Br)o1	7	-3	10	58*	65*	-5	10	65*	90*	82*	67*
COc1ccc(-n2[nH]c3c(cnc4ccccc43)c2=O)cc1	·	·	15	·	·	·	·	·	·	·	·
CCOc1cc(C(c2c(C)[nH][nH]c2=O)c2c(C)[nH][nH]c2=O)ccc1OC(=O)c1cccc([N+](=O)[O-])c1	17	0	34	-2	-13	36	·	·	·	·	·
CCOC(=O)C1Nc2ccc(C(F)(F)F)cc2C2c3ccccc3CC12 (stereo not drawn)	8	23	-96	-3	-9	29	·	·	·	·	·
CCN1/C(=C/C=C/c2oc3ccc4ccccc4c3[n+]2CC)Oc2ccc3ccccc3c21	14	?	·	16	-6	76*	·	·	·	·	·
COc1ccccc1-c1csc(C(O)c2ccc(F)c(F)c2)n1 (stereo not drawn)	·	·	8	·	·	·	·	·	·	·	·
O=C(OCC(=O)N1CCc2ccccc21)c1ccccc1F	43	1	10	33	58*	6	43	38	76*	64*	5
CCc1ccc(C2=NN(S(C)(=O)=O)C(c3cccs3)C2)cc1 (stereo not drawn)	92*	-1	-51	83*	96*	22	90*	90*	99*	90*	86*
CCc1ccc(CN(C)Cc2c(C(=O)N3CCOCC3)nc3c(C)cccn23)nc1	·	·	-10	·	·	·	·	·	·	·	·
Cc1nc(-c2noc(-c3cccc(Cl)c3)n2)c(C(F)(F)F)o1	6	7	-55	-2	-1	-6	·	·	·	·	·
COC(=O)c1ccc(-c2nc3cc(N)ccc3o2)cc1	73*	-5	-176	69*	85*	-3	24	27	74*	54*	6
CCOc1ccc(C(=O)Nc2cccc(C(=O)O)c2)cc1Cl	100*	-1	19	97*	95*	12	98*	99*	102*	90*	98*
Cc1ccccc1CNC(=O)c1[nH]c(C(F)(F)F)nc1-c1ccccc1	·	·	10	·	·	·	·	·	·	·	·
SMILES	SENP7 block	UBC13 polyUb	SENP8 block-1	SENP8 block-2	SENP6 inh	Apaf1 inhib	SENP8 conf	SENP6 conf	SENP7 confirm	Casp3 SENP sel	Luc interf
CCOC(=O)C[C@@H]1OC[C@H](C(C)C)N1S(=O)(=O)c1ccc(C)cc1	·	·	21	·	·	·	·	·	·	·	·
O=C(/C=C/c1ccc2c(c1)OCO2)c1ccco1	10	-5	-94	-3	3	2	·	·	·	·	·
Nc1nn(-c2cccc(F)n2)cc1-c1ccc(Cl)cc1	88*	5	-3	52*	62*	3	16	21	48	32	8
CCOC(=O)c1sc(NC(=O)c2ccco2)nc1C	54*	11	-49	9	59*	0	6	6	-6	5	-3
CC(C)(C)c1cnnn1-c1ccc(/C=N/Nc2ccc([N+](=O)[O-])cc2)cc1	-7	-59	-100	64*	41	7	4	3	-2	-2	-2
O=C(CSc1nnc(-c2cccnc2)n1Cc1ccco1)NCc1ccc2c(c1)OCO2	59*	7	15	4	-7	-3	-9	-6	-11	-1	2
Nc1ccc2oc(-c3ccccn3)nc2c1	2	-4	-69	-5	-6	-6	·	·	·	·	·
CCOc1ccccc1CNn1cnnc1SCC(=O)NC(C)(C)C	·	·	15	·	·	·	·	·	·	·	·
COc1cc(NCCCCCCCN)c2ncccc2c1	95*	-40	17	89*	94*	95*	70*	87*	63*	97*	4
Brc1ccccc1-c1nc(-c2ccccc2)no1	98*	0	·	95*	97*	12	13	99*	103*	94*	91*
CCc1ccc(OCc2nc(-c3ccccn3)no2)c(Br)c1	91*	-2	-2	90*	93*	-1	95*	96*	101*	87*	79*
O=C(COC(=O)CNC(=O)c1ccc(Br)o1)Nc1ccc2c(c1)OCCO2	-2	11	13	-3	-7	-3	·	·	·	·	·
Cc1sc2nc(-c3cccs3)oc(=O)c2c1C	51*	-3	-35	35	15	19	39	36	60*	32	50
O=C(Nc1ccccc1)Oc1ccc[nH]c1=O	44	-1	18	11	74*	61*	-22	-14	2	12	15
